Results pooled from the literature.
Each line is one published result; the experiments were not run side by side.
Target: Interferon-induced, double-stranded RNA-activated protein kinase (EIF2AK2, Homo sapiens, UniProt P19525)

CC/C(=N\NC(=O)NCc1cccc(O)c1)c1ccc(O)c(C)c1O
inhibition (enzyme activity, inhibitor; 0.1 µM): 8.7%

c1ccc(CNc2nc(N3CCOc4ccccc43)nc3c2CCCC3)cc1
inhibition (target engagement in cells, inhibitor, chemoproteomics; 20 mM): -5.4%

Cc1cnc(NC2CCOCC2)nc1-n1cnc(C(=O)NC(CN)c2cc(F)cc(Cl)c2)c1 (centres unmarked)
remaining activity (enzyme activity, inhibitor, radiometric; 1 µM): 39%

Cc1ccc(C(=O)NCc2ccsc2)cc1C#Cc1cn(C(C)C)c2ncnc(N)c12
activity vs control (enzyme activity, inhibitor; 1 µM): 97%

CCCCNc1ncc2c(-c3ccc(F)cc3)nn(C[C@H]3CC[C@H](N)CC3)c2n1
inhibition (target engagement in cells, inhibitor, chemoproteomics; 20 mM): 8.5%

N#Cc1ccc(Nc2ccc3[nH]c(=O)[nH]c3c2)c(Cl)c1
remaining binding (cell-free assay, competition with immobilised ligand; 1 µM): 57%

Cc1cc(NC(=O)c2cccc3cc(-c4cccc5[nH]nc(N)c45)ccc23)ccc1F
activity vs control (enzyme activity, inhibitor; 0.1 µM): 106%

CNc1cc(Oc2cc(C(=O)Nc3cc(N4CCN(C)CC4)cc(C(F)(F)F)c3)ccc2C)ncn1
inhibition (target engagement in cells, inhibitor, chemoproteomics; Huh-7; 1 µM): -13%

Cc1ccc(C(=O)Nc2ccc(CN3CCN(C)CC3)c(C(F)(F)F)c2)cc1C#Cc1cnc2cccnn12
remaining activity (enzyme activity, inhibitor; 23.5 nM): 100%

CC(C)(C)c1nc2c(s1)c1nc(N)ncc1c1ccc(NS(=O)(=O)c3c(F)cccc3F)c(F)c12
remaining activity (enzyme activity, inhibitor, radiometric; 1 µM): 93%

Cc1nc(N2CC[C@@H](O)C2)ncc1-c1cc(C(F)(F)F)cc2[nH]ncc12
remaining binding (binding, competition with immobilised ligand; 1 µM): 100%

Cc1ccc(NC(=O)c2ccc(C)c(C(F)(F)F)c2)cc1C#Cc1nn(C2CCC(O)CC2)c2ncnc(N)c12 (centres unmarked)
remaining signal (cell-free assay; 10 µM): 75%

CN1CC(Oc2cnc(C#N)cc2-c2ccn3nc(NC(=O)C4CC4)cc3c2)C1
inhibition (enzyme activity, inhibitor; 1 µM): 14%

C[C@H]1CCN(c2nccc(-c3cnn4ncccc34)n2)C1
remaining binding (binding; 1 µM): 100%

Nc1ncnc2occ(-c3ccc(NC(=O)Nc4cc(C(F)(F)F)ccc4F)cc3)c12
remaining signal (cell-free assay, inhibitor; 20 µM): 54%

CC(C)CC(=O)N1CCc2nc(-c3ccc(Br)cc3)nc(N(C)Cc3ccccc3)c2C1
remaining binding (cell-free assay, competition with immobilised ligand; 0.1 µM): 100%

CC(C)(C)c1nc(-c2cccc(NS(=O)(=O)c3c(F)cccc3F)c2F)c(-c2ccnc(N)n2)s1
remaining activity (enzyme activity, inhibitor, radiometric; 1 µM): 95%
